Laboratory results from ChEMBL document CHEMBL1142276, “Synthesis, cannabinoid receptor affinity, and molecular modeling studies of substituted 1-aryl-5-(1H-pyrrol-1-yl)-1H-pyrazole-3-carboxamides” (J Med Chem, 2008).
Calls of active or inactive are those of the source. The rule behind the calls is not given here.

Legend:
Cannabinoid receptor 1 [1] = biological target: Cannabinoid receptor 1 (Homo sapiens, UniProt P21554); assay: biochemical; format: cell-based, HEK293
Cannabinoid receptor 2 = Cannabinoid receptor 2 (Homo sapiens, UniProt P34972); assay: Displacement of [3H]CP-55940 from human recombinant CB2 receptor expressed in HEK cells; format: cell-based, HEK293
Chain of Cannabinoid receptor 2 (P34972 whole entry): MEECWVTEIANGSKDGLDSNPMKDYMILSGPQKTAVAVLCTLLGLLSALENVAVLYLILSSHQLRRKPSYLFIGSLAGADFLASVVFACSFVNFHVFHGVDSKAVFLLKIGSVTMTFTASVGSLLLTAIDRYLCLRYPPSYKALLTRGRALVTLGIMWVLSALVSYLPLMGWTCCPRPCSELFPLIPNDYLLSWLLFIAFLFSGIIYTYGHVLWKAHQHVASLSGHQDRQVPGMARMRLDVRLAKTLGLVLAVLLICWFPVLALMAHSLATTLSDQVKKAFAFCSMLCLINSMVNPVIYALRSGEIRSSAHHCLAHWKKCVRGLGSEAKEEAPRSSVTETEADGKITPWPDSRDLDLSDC
Outline: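 Membranes came from HEK cells transfected with human CB2. IC50 values were converted to Ki by Cheng-Prusoff. Values are means of at least three experiments, each in duplicate.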

Homo sapiens = organism: Homo sapiens; assay: Ratio of Ki for human recombinant CB2 receptor to human recombinant CB1 receptor
Cannabinoid receptor 1 [2] = biological target: Cannabinoid receptor 1 (Mus musculus, UniProt P47746); assay: Activity at mouse CB1 receptor in mouse N18TG2 cells assessed as forskolin-induced cAMP formation; format: functional, cell-based
Chain of Cannabinoid receptor 1 (Mus musculus, UniProt P47746) (P47746 whole entry): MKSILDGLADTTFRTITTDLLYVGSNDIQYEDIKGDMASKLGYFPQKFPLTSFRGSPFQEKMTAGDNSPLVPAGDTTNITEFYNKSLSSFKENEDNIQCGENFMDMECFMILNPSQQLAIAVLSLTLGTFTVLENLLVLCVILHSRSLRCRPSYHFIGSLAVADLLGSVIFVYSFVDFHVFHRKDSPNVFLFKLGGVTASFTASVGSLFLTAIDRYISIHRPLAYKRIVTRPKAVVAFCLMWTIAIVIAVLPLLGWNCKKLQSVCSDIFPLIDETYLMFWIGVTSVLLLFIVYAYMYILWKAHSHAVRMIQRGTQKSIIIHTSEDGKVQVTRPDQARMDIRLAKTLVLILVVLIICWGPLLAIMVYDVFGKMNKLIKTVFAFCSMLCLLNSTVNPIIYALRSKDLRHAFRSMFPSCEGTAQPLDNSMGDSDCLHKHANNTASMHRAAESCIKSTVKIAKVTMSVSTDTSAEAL
Outline: (§1)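 Intact confluent mouse N18TG2 neuroblastoma cells were stimulated for 10 min at 37 °C with 1 µM forskolin in serum-free DMEM with 20 mM HEPES, 0.1 mg/mL BSA and 0.1 mM IBMX. Compounds were given at various concentrations, with vehicle 0.1% methanol. Cells were then extracted with ethanol and cAMP was measured by kit.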

[3] = biological target: Cannabinoid receptor 1 (Mus musculus) (UniProt P47746); assay: Antagonist activity at mouse CB1 receptor in mouse N18TG2 cells assessed as forskolin-induced cAMP formation in presence of WIN-55212-2; format: functional, cell-based
Chain of Cannabinoid receptor 1 (Mus musculus) (P47746 whole entry): as above
Outline: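 Intact confluent N18TG2 cells were exposed to compound with or without the CB1 agonist WIN55,212-2 at 100 nM, in the presence and absence of 1 µM forskolin. Incubation was 10 min at 37 °C in serum-free DMEM with HEPES, BSA and IBMX, vehicle 0.1% methanol. cAMP in ethanol extracts was quantified by kit.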

[4] = biological target: Cannabinoid receptor 1 (Mus musculus) (UniProt P47746); assay: Activity at mouse CB1 receptor in mouse N18TG2 cells assessed as inhibition of forskolin-induced cAMP formation at 200 to 300 nM; format: functional, cell-based
Outline: as §1

Chain of Cannabinoid receptor 1 (Homo sapiens, UniProt P21554) (P21554 whole entry): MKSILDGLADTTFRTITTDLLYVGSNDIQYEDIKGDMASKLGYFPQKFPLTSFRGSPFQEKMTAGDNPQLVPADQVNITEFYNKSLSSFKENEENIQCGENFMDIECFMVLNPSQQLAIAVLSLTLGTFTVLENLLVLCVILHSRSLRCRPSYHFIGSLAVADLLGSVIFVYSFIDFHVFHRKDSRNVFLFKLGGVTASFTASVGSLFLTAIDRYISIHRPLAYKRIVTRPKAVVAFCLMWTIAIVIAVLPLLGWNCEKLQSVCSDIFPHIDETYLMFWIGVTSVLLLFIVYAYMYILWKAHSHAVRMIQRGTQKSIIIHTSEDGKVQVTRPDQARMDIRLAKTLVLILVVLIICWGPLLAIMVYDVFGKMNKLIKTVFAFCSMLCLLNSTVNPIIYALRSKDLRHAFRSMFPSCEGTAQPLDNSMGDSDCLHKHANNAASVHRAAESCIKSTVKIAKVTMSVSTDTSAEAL

Row | Structure (SMILES) | IC50 (Cannabinoid receptor 1 [1]) [nM] | Ki (Cannabinoid receptor 1 [1]) [nM] | Ki (Cannabinoid receptor 2) [nM] | IC50 (Cannabinoid receptor 2; hek293) | IC50 (Cannabinoid receptor 2; read-out: IC50) [nM] | Ratio Ki (Homo sapiens) | EC50 (Cannabinoid receptor 1 [2]) [nM] | Activity [3] | Activity [4]
1 | Cc1c(C(=O)NN2CCCCC2)nn(-c2ccccc2)c1-n1cccc1 | > 5000 | > 2820 | > 3940 | Not Active |  |  |  |  | 
2 | Cc1c(C(=O)NCc2ccc(Cl)c(Cl)c2)nn(-c2ccc(F)cc2F)c1-n1cccc1 |  |  | 390 |  | 500 |  |  |  | 
3 | Cc1c(C(=O)NN2CCOCC2)nn(-c2ccc(F)cc2F)c1-n1cccc1 | > 5000 | > 2820 | > 3940 |  | > 5000 |  |  |  | 
4 | Cc1c(C(=O)NN2CCCCC2)nn(-c2c(Cl)cc(Cl)cc2Cl)c1-n1c(C)ccc1C | 200 | 110 | > 3940 |  | > 5000 | > 35.8 |  |  | 
5 | N#Cc1c(C(=O)NN2CCCCC2)nn(-c2ccc(Cl)cc2)c1-n1cccc1 | 5000 | 2820 | > 3940 |  |  | > 1.4 |  |  | 
6 | Cc1c(C(=O)NCc2ccc(Cl)c(Cl)c2)nn(-c2ccc(Cl)c(Cl)c2)c1-n1cccc1 |  |  | 150 |  | 190 |  |  |  | 
7 | O=C(NN1CCCCC1)c1cc(-n2cccc2)n(-c2ccc(Cl)cc2)n1 |  |  | > 3940 |  |  |  |  |  | 
8 | Cc1c(C(=O)NC2CCCCC2)nn(-c2ccc(Cl)cc2Cl)c1-n1cccc1 | 100 | 56 | 64 |  | 81 | 1.14 |  |  | 
9 | Cc1c(C(=O)NCc2ccc(Cl)c(Cl)c2)nn(-c2c(Cl)cc(Cl)cc2Cl)c1-n1cccc1 |  |  | > 3940 |  | > 5000 |  |  |  | 
10 | Cc1c(C(=O)NCc2ccc(Cl)c(Cl)c2)nn(-c2ccc(Cl)cc2Cl)c1-n1cccc1 |  |  | 510 |  | 650 |  |  |  | 
11 | Cc1c(C(=O)NN2CCCCC2)nn(-c2ccc(Cl)c(Cl)c2)c1-n1c(C)ccc1C |  |  | 29 |  | 37 |  |  |  | 
12 | O=C(NC1CCCCC1)c1cc(-n2cccc2)n(-c2ccc(Cl)cc2)n1 | 500 | 280 | 1750 |  | 2220 | 6.25 |  |  | 
13 | Cc1nn(-c2ccc(Cl)cc2)c(-n2cccc2)c1C(=O)NCc1ccc(Cl)c(Cl)c1 |  |  | > 3940 |  |  |  |  |  | 
14 | Cc1c(C(=O)NN2CCCCC2)nn(-c2ccc(Cl)cc2Cl)c1-n1c(C)ccc1C | 67 | 38 | 980 |  | 1240 | 25.8 |  |  | 
15 | O=C(NN1CCCCC1)c1cc(-n2cccc2)n(-c2ccccc2)n1 | > 5000 | > 2820 | > 3940 |  |  |  |  |  | 
16 | Cc1c(C(=O)NN2CCCCC2)nn(-c2c(Cl)cc(Cl)cc2Cl)c1-n1cccc1 | 3200 | 1800 | > 3940 |  | > 5000 | > 2.19 |  |  | 
17 | Cc1c(C(=O)NN2CCCCC2)nn(-c2ccc(F)cc2F)c1-n1cccc1 |  |  | 2400 |  | 3000 |  |  |  | 

Row | Structure (SMILES) | IC50 (Cannabinoid receptor 1 [1]) [nM] | Ki (Cannabinoid receptor 1 [1]) [nM] | Ki (Cannabinoid receptor 2) [nM] | IC50 (Cannabinoid receptor 2; hek293) | IC50 (Cannabinoid receptor 2; read-out: IC50) [nM] | Ratio Ki (Homo sapiens) | EC50 (Cannabinoid receptor 1 [2]) [nM] | Activity [3] | Activity [4]
18 | Cc1c(C(=O)NCC2CCCCC2)nn(-c2ccc(Cl)cc2)c1-n1cccc1 | 200 | 110 | 390 |  | 500 | 3.55 |  |  | 
19 | Cc1c(C(=O)NN2CCCCC2)nn(-c2ccc(F)cc2F)c1-n1c(C)ccc1C |  |  | > 3940 |  | > 5000 |  |  |  | 
20 | Cc1c(C(=O)NC2CCCCC2)nn(-c2ccc(F)cc2F)c1-n1c(C)ccc1C |  |  | 570 |  | 720 |  |  |  | 
21 | N#Cc1c(C(=O)NN2CCCCC2)nn(-c2ccccc2)c1-n1cccc1 | > 5000 | > 2820 | > 3940 |  |  |  |  |  | 
22 | Cc1c(C(=O)NC2CCCCC2)nn(-c2c(Cl)cc(Cl)cc2Cl)c1-n1c(C)ccc1C |  |  | 390 |  | 500 |  |  |  | 
23 | Cc1c(C(=O)NC2CCCCC2)nn(-c2ccc(Cl)cc2Cl)c1-n1c(C)ccc1C | 74 | 42 | 87 |  | 110 | 2.07 |  |  | 
24 | Cc1c(C(=O)NC2CCCCC2)nn(-c2ccc(F)cc2F)c1-n1cccc1 |  |  | 65 |  | 83 |  |  |  | 
25 | Cc1c(C(=O)NCc2ccc(Cl)c(Cl)c2)nn(-c2ccc(F)cc2F)c1-n1c(C)ccc1C | 62 | 35 | > 3940 |  | > 5000 | > 113 | > 60 |  | 
26 | Cc1nn(-c2ccc(Cl)cc2)c(-n2cccc2)c1C(=O)NN1CCCCC1 | > 5000 | > 2820 | > 3940 |  |  |  |  |  | 
27 | Cc1c(C(=O)NC2CCCCC2)nn(-c2ccc(Cl)c(Cl)c2)c1-n1c(C)ccc1C | 25 | 14 | 1.3 |  | 1.7 | 0.093 |  |  | 
28 | Cc1c(C(=O)NC2CCCCC2)nn(-c2ccc(Cl)c(Cl)c2)c1-n1cccc1 | 10 | 5.6 | 1.7 |  | 2.2 | 0.3 | 1 | Active | inactive
29 | Cc1c(C(=O)NN2CCCCC2)nn(-c2ccc(Cl)cc2)c1-n1cccc1 | 200 | 110 | 2180 |  | 2770 | 19.8 |  |  | 
30 | Cc1c(C(=O)NN2CCCCC2)nn(-c2ccc(Cl)cc2Cl)c1-n1cccc1 | 3300 | 1850 | 1730 |  | 200 | 0.94 |  |  | 
31 | N#Cc1c(C(=O)NCc2ccc(Cl)c(Cl)c2)nn(-c2ccccc2)c1-n1cccc1 |  |  | > 3940 |  | > 5000 |  |  |  | 
32 | Cc1c(C(=O)NCc2ccc(Cl)c(Cl)c2)nn(-c2ccc(Cl)cc2Cl)c1-n1c(C)ccc1C | 50 | 28 | 3940 |  | 5000 | 141 | 25 |  | inactive
33 | Cc1c(C(=O)NN2CCCCC2)nn(-c2ccc(Cl)c(Cl)c2)c1-n1cccc1 |  |  | 20 |  | 25 |  |  |  | 
34 | Cc1c(C(=O)NCc2ccc(Cl)c(Cl)c2)nn(-c2ccc(Cl)c(Cl)c2)c1-n1c(C)ccc1C | 500 | 280 | 1370 |  | 1740 | 4.89 |  |  | 
